According to publication PMC9303693 (Journal of Clinical Pharmacology, 2022):
Values joined by “and” are separate entries in the source; they are usually repeats but may differ in a detail not shown here. Equal values may be shown once. Read-outs that look alike come from different tables or passages of the source.

Assays:
[1] = format: in vivo, human; conditions: for AUC0‐inf, LS Mean / Cmax, LS Mean: ANOVA, exponentiated LSM
[2] = Urinary excretion and renal clearance after a single 50-mg dose; format: in vivo, human; conditions: for mean renal clearance: ACP-5862
Summary of the method: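 In study 2, a single oral 50-mg capsule was taken with ≈240 mL water after an overnight fast. Urine was collected predose, 0–4 h and 4–24 h post-dose and pooled per interval for each subject. Analytes were quantified by validated LC-MS/MS with deuterated internal standards over a nominal urine range of 5 to 5000 ng/mL.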

human plasma [3] = assay: Plasma protein binding in study 2 subjects; format: in vitro ADME
Summary of the method: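 Severe hepatic impairment and matched control subjects received a single oral 50-mg dose of the test compound after an overnight fast. Blood (4 mL) was drawn on day 1 at 0.863, 1.75 and 6.5 h post-dose. Binding of parent and active metabolite in the plasma was assessed by ultracentrifugation to estimate the unbound fraction.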

human plasma [4] = assay: In vitro protein binding in human plasma; format: in vitro ADME; conditions: human plasma
BTK = conditions: cited from earlier work
[5] = human, plasma; cited from earlier work
[6] = cited from earlier work
[7] = ACP-5862/acalabrutinib, study 2, Control (n = 8), arithmetic mean (SD)
[8] = ACP-5862/acalabrutinib, study 2, Severe (n = 8), arithmetic mean (SD)
[9] = ACP-5862, severe hepatic impairment vs control subjects
[10] = plasma ACP-5862, Severe vs normal hepatic function (reference)
[11] = subjects with severe hepatic impairment

CC#CC(=O)NCCCC(=O)c1nc(-c2ccc(C(=O)Nc3ccccn3)cc2)c2c(N)nccn12 [ACP‐5862]
MR:AUC0‐inf (metabolite‐to‐parent ratio) [1, 7]: 3.59 and 3.6 ± 0.9
MR:AUC0‐last (metabolite‐to‐parent ratio) [1, 7]: 3.1 ± 0.7
MR:Cmax (metabolite‐to‐parent ratio) [1, 7]: 1.15 and 1.1 ± 0.4
MR:AUC0‐last (metabolite‐to‐parent ratio) [1, 8]: 0.6 ± 0.4
MR:Cmax (metabolite‐to‐parent ratio) [1, 8]: 0.247 and 0.2 ± 0.1
geometric mean ratio for AUC [1, 9]: 0.9
geometric mean ratio for Cmax [1, 9]: 1.01
AUC0‐inf, LS Mean ([1]; plasma ACP-5862, Control, n 8): 817.0 ng·h/mL
Cmax, LS Mean ([1]; plasma ACP-5862, Control, n 8): 166.5 ng/mL
AUC0‐inf, LS Mean ([1]; plasma ACP-5862, Severe, n 6): 782.2 ng·h/mL
Cmax, LS Mean ([1]; plasma ACP-5862, Severe, n 8): 168.7 ng/mL
AUC0‐inf GMR: Test/Reference [1, 10]: 95.7%
Cmax GMR: Test/Reference [1, 10]: 101.4%
mean renal clearance ([2]; matched control subjects with normal hepatic function): 605.3 mL/h
mean renal clearance [2, 11]: 692.6 mL/h
amount of the metabolite excreted in urine ([2]; ACP-5862 after 50-mg acalabrutinib, subjects with severe hepatic impairment): ≈ 0.415 mg
mean protein binding (human plasma [3]; healthy matched controls): ≈ 98%
mean protein binding (human plasma [3]; [11]): ≈ 94%
in vitro protein binding (human plasma [4]; plasma concentration 1 μM (0.482 μg/mL)): 98.7%
in vitro protein binding (human plasma [4]; plasma concentration 10 μM (4.82 μg/mL)): 98.6%
potency for BTK inactivation relative to parent acalabrutinib (BTK): ≈ 50%
share of total acalabrutinib‐related material in plasma [5]: > 10%

C=CC(=O)N1CCC[C@@H](n2nc(-c3ccc(Oc4ccccc4)cc3)c3c(N)ncnc32)C1 [ibrutinib]
mean AUC, fold higher compared with healthy controls ([6]; mild hepatic impairment): 2.7 fold
mean AUC, fold higher compared with healthy controls ([6]; moderate hepatic impairment): 8.0 fold
mean AUC, fold higher compared with healthy controls ([6]; severe hepatic impairment): 9.5 fold
